Series [1] concerns Plasmodium berghei. Kind of series: Antiplasmodial activity against luciferase expressing Plasmodium berghei sporozoites infected in human HuH7 cells assessed as reduction in parasite load preincubated for 1 hr followed by parasite infection and measured after 46 hrs by bioluminescence assay. It is filed as functional, organism-based. An outline of the steps:
(§1)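 Huh7 hepatoma cells seeded at 1x10^4/well, left overnight at 37 °C, 5% CO2. Serial dilutions from 10 mM DMSO stocks in medium with gentamicin and amphotericin B added 1 h before 1x10^4 firefly luciferase-expressing P. berghei sporozoites from An. stephensi salivary glands. Spin 1800 xg for 5 min, then culture. Parasite load read by bioluminescence. DMSO and atovaquone as controls. IC50 from nonlinear regression of normalized curves.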

Series [2] relates to Plasmodium berghei. Kind of series: Antiplasmodial activity against luciferase expressing Plasmodium berghei sporozoites infected in human HuH7 cells assessed as reduction in parasite load at 1 to 10 uM preincubated for 1 hr followed by parasite infection and measured after 46 hrs by bioluminescence assay. It counts as functional, organism-based. An outline of the steps:
as §1

A further series relates to Huh-7. Kind of series: Cytotoxicity against human HuH7 cells infected with luciferase expressing Plasmodium berghei sporozoites assessed as reduction in cell viability preincubated for 1 hr followed by parasite infection and measured after 48 hrs by alamar blue assay. It counts as cell-based. The settings on record: huh-7, 46 h, in the assay text read “46 hrs” for “48 hrs”. An outline of the steps: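 Huh7 cells were pre-treated for 1 h with serial dilutions from 10 mM DMSO stocks, then infected with luciferase-expressing P. berghei sporozoites and spun at 1800 xg for 5 min. Cultures were kept at 37 °C, 5% CO2. Viability was read by Alamar Blue added at 46 h post infection, following the manufacturer's instructions.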
A general note: The colour change of resazurin is a common sign of viable cells or microbes.

The subject of series [3] is Plasmodium falciparum. Kind of series: Antiplasmodial activity against chloroquine-sensitive ring-stage synchronized cultures of Plasmodium falciparum NF54 incubated for 48 hrs by SYBR green I dye based flow cytometry. It counts as functional, organism-based. In a few lines: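 Ring-stage synchronized PfNF54 cultures (2.5% hematocrit, ~1% parasitemia) exposed to compounds or DMSO vehicle for 48 h at 37 °C under 5% CO2/5% O2. Stocks in DMSO diluted in RPMI 1640-based medium with Albumax, HEPES, hypoxanthine. ~800 000 cells stained with SYBR green I for 20 min in the dark; ~100,000 events counted by flow cytometry. Triplicates, at least three experiments.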

Series [4] deals with Plasmodium falciparum. Description: Potency index, ratio of ivermectin IC50 to test compound IC50 for antiplasmodial activity against chloroquine-sensitive ring-stage synchronized cultures of Plasmodium falciparum NF54. It is filed as functional.
In a further series the test system is Anopheles stephensi. Description: Insecticidal activity against compound treated Balb/c mouse blood fed Anopheles stephensi assessed as effect on mosquito survival at 1 mg/kg, po administered via gavage 24 hrs prior to blood feed for 20 mins under dark condition and measured daily up to 14 days post blood feed. It counts as functional, organism-based. In a few lines: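 Balb/c mice (6-8 weeks) received a single oral dose of 1 mg/kg as a suspension in sunflower oil. Controls got DMSO in sunflower oil. At 24 h, ~30 mosquitoes per mouse fed for ~20 min in the dark. Blood ingestion was confirmed visually, and survival was scored daily up to 14 days.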

Series [5] relates to Plasmodium berghei. Description: Potency index, ratio of ivermectin IC50 to test compound IC50 for antiplasmodial activity against luciferase expressing Plasmodium berghei sporozoites infected in human HuH7 cells. It is filed as functional.
[6] abbreviates: Plasmodium falciparum, NF54, 48 h, read-out: IC50.

The source made the active and inactive calls. The rule behind the calls is not given here.

The term IC50 denotes the concentration at which inhibition is half-maximal. With `O=C1C(O)=C([C@H]2CC[C@H](c3ccc(Cl)cc3)CC2)C(=O)c2ccccc21` [ATOVAQUONE], the half-maximal inhibitory concentration (IC50) with Plasmodium berghei [1] (Plasmodium berghei, Huh-7) came out at 0.7 nM.

As to `CC[C@H](C)[C@H]1O[C@]2(CC[C@@H]1C)C[C@@H]1C[C@@H](C/C=C(\C)[C@@H](OC(=O)Cn3cc(COc4nc(C)c(C(=O)OC(C)C)c(-c5cccc([N+](=O)[O-])c5)n4)nn3)[C@@H](C)/C=C/C=C3\CO[C@@H]4[C@H](O)C(C)=C[C@@H](C(=O)O1)[C@]34O)O2`, the result in the series with Plasmodium berghei [2] was Active. The IC50 in the series with Plasmodium berghei [1] (Plasmodium berghei, Huh-7) is 911 nM; in the series with Plasmodium falciparum [3] (setting [6]), 161 nM. For the same compound, in the series with Huh-7, the Activity entry is given as “Non-Toxic”. The “Ratio IC50” value with Plasmodium falciparum [4] worked out at 3.

In the case of `CC[C@H](C)[C@H]1O[C@]2(CC[C@@H]1C)C[C@@H]1C[C@@H](C/C=C(\C)[C@@H](O)[C@@H](C)/C=C/C=C3\CO[C@@H]4[C@H](O)C(C)=C[C@@H](C(=O)O1)[C@]34O)O2` [IVM AGLYCONE], the result with Plasmodium berghei [2] was Active. Also, the IC50 is 4560 nM in the series on Plasmodium berghei [1] (Plasmodium berghei, Huh-7) and “Not Active” in the series with Plasmodium falciparum [3]. Besides, the Activity result in the series with Huh-7 is on record as “Non-Toxic”. Further, the outcome in the series with Anopheles stephensi was inactive.

Take IVERMECTIN [listing 1 of 2 here]: the IC50 was found to be 1640 nM in the series with Plasmodium berghei [1] and 520 nM with Plasmodium falciparum [3] (read-out: IC50).

As for `CCOC(=O)c1c(C)nc(OCc2cn(CC(=O)O[C@@H]3/C(C)=C/C[C@@H]4C[C@@H](C[C@]5(CC[C@H](C)[C@@H]([C@@H](C)CC)O5)O4)OC(=O)[C@@H]4C=C(C)[C@@H](O)[C@H]5OC/C(=C\C=C\[C@@H]3C)[C@]54O)nn2)nc1-c1ccccc1`, the result in the series on Plasmodium berghei [2] was Active. Also, the IC50 in the series with Plasmodium berghei [1] (Plasmodium berghei, Huh-7) is 990 nM; with Plasmodium falciparum [3] (setting [6]), 110 nM. In addition, the Activity result in the series on Huh-7 is recorded as “Non-Toxic”. In addition, the “Ratio IC50” value in the series with Plasmodium falciparum [4] worked out at 11.

Take `CC[C@H](C)[C@H]1O[C@]2(CC[C@@H]1C)C[C@@H]1C[C@@H](C/C=C(\C)[C@@H](OC(=O)Cn3cc(COc4nc(C)c(C(=O)OC(C)C)c(-c5cccc([N+](=O)[O-])c5)n4)nn3)[C@@H](C)/C=C/C=C3\CO[C@@H]4[C@H](O[Si](C)(C)C(C)(C)C)C(C)=C[C@@H](C(=O)O1)[C@]34O)O2`: in the series with Plasmodium berghei [2], the outcome was inactive. The Activity entry with Huh-7 was “Non-Toxic”.

On to `CCOC(=O)c1c(C)nc(OCc2cn(CC(=O)O[C@@H]3/C(C)=C/C[C@@H]4C[C@@H](C[C@]5(CC[C@H](C)[C@@H]([C@@H](C)CC)O5)O4)OC(=O)[C@@H]4C=C(C)[C@@H](O)[C@H]5OC/C(=C\C=C\[C@@H]3C)[C@]54O)nn2)nc1-c1cc(OC)c(OC)cc1[N+](=O)[O-]`, for which the outcome in the series with Plasmodium berghei [2] was Active. Also, the IC50 in the series on Plasmodium berghei [1] (Plasmodium berghei, Huh-7) was 503 nM; with Plasmodium falciparum [3] (setting [6]) it was 50.2 nM. The Activity result in the series with Huh-7 is “Non-Toxic”. Also, the “Ratio IC50” value with Plasmodium berghei [5] is on record as 3; in the series with Plasmodium falciparum [4], 5. Besides, the outcome with Anopheles stephensi was inactive.

IVERMECTIN [listing 2 of 2 here]: in the series with Anopheles stephensi, the outcome was Active.

(Values after ChEMBL document CHEMBL4354848, “Molecular Design and Synthesis of Ivermectin Hybrids Targeting Hepatic and Erythrocytic Stages of Plasmodium Parasites” (J Med Chem, 2020).)
